High-throughput results deposited in PubChem by several laboratories.
KCNQ1 block = blocks the human KCNQ1 potassium channel; B-score at 10 µM; CHO-K1 KCNQ1, FluxOR thallium flux fluorescence; stronger effect = higher value; 310,000 compounds, 1.3% hits; P51787;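 active means compounds whose thallium flux B-score, printed positive for inhibition, exceeds three library SD while starting fluorescence stays within three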;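 further: channel opened by potassium depolarization with thallium stimulus after 20 min compound exposure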
KCNQ1 act = potentiators or activators of human KCNQ1 potassium channel | CHO-K1 KCNQ1, thallium flux FluxOR fluorescence; stronger effect = higher value | B-score at 10 µM | 310,000 compounds, 0.35% hits;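 active means fluorescence ratio B-score, a plate-corrected score, at least three library SD, with initial intensity B-score within 5 SD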
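Material: CHO-K1 cells stably expressing KCNQ1. Medium: assay buffer for compound exposure, DMSO matched across wells. Reagent: K+/Tl+ depolarizing stimulus. Compound dosing: single-concentration screen. Times: 37 °C overnight plating, 90-min dark dye load, 20-min compound pretreatment. Technique: FluxOR Tl+ flux fluorescence.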
Cl transport mod = modulators of human KCC2 chloride dependent transport; B-score of Tl+ flux slope (higher = more flux/activation; lower = inhibition) at 10 µM; 190,000 compounds, 2.2% hits; Q9H2X9; KCC2 cells, thallium flux FluoZin-2 fluorescence;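 active means thallium flux slope and its plate-corrected score both differing from the plate sample mean at a set confidence after two filtering rounds, in either direction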;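 further: slope of fluorescence scaled to starting intensity during 10 to 20 s after thallium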
hERG protect = compounds protecting human hERG from proarrhythmic drug block; Q12809; CHO-hERG, FluxOR thallium flux, dofetilide IC70 present; activation (rescue from dofetilide block), less the hit threshold, % at 10 µM; 310,000 compounds, 0.51% hits; AID 1511;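 active means activation above the mean of controls blocked by dofetilide plus 5 SD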;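 further: thallium influx through hERG after potassium depolarization seen as dye fluorescence rise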
Target sequence (Q12809 whole entry, looked up): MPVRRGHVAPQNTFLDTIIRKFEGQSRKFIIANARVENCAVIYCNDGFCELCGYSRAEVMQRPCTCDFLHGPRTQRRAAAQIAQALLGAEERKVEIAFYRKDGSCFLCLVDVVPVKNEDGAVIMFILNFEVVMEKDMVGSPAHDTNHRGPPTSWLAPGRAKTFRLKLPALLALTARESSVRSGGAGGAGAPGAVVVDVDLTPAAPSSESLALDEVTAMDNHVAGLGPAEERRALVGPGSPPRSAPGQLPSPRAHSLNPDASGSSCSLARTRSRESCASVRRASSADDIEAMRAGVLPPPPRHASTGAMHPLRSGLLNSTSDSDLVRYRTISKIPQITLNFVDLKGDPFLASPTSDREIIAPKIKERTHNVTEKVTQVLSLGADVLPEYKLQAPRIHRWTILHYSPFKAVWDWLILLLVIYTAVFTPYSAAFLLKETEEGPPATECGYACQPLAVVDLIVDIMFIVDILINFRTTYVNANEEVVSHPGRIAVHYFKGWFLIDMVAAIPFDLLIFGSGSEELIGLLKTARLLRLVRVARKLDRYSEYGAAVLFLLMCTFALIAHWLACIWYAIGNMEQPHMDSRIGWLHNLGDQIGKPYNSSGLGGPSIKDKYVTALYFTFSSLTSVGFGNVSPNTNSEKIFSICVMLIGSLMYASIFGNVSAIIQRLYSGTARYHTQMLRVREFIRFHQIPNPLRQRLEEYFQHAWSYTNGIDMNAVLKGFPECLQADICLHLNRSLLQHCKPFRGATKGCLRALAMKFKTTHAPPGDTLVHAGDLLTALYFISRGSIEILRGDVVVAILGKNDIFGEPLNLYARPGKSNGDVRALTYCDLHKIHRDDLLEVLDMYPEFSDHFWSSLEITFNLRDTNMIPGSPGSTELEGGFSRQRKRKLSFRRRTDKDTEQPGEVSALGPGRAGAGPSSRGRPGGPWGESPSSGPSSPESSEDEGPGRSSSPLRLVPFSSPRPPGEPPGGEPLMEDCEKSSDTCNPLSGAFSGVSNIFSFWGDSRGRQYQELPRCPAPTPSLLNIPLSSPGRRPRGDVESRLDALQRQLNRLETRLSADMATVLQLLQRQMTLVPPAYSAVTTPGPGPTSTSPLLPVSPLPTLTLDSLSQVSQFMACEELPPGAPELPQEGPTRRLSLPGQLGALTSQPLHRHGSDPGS
AI-2 QS modul = Vibrio harveyi AI-2 quorum sensing modulation | Vibrio harveyi JMH597 AI-2 luminescence/OD600 ratio, 9 h; stronger effect = lower value; strain lacks LuxN and CqsS sensors; 0 = neutral-control median | activity change, % at 7.5 µM | 300,000 compounds, 0.4% hits; in the data active means activity change below about -75%, passing the limit was not always enough; inconclusive means no clear call, values can overlap the other calls;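 further: luminescence divided by OD600 gain over 9 h not by final OD600 alone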
Mot1-301 SUMO = SUMOylation pathway inhibition by Mot1-301 growth rescue. S. cerevisiae Mot1-301 growth rescue, ATP luminescence, 38.5C; percent above DMSO median, 100 means doubled. 320,000 compounds, 1% hits. growth rescue, % at 18.8 µM. AID 2716;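 active means every valid replicate shows activation above 250% relative to neutral control wells; inactive means the rest, any valid replicate at or below 250%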
JMH597 growth rt = retest: blocks Vibrio harveyi JMH597 growth; shares compounds with AI-2 QS modul; 750 compounds, 1% hits; OD600 absorbance, 9 h; lacks LuxN and CqsS sensors; growth inhibition, % at 7.5 µM;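 active means every replicate shows growth inhibition above 50%; inconclusive means at least half, but not all, replicates pass that cutoff; inactive means fewer than half of replicates pass it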
BB721 lum counter = retest counter-screen: BB721 constitutive quorum sensing luminescence decrease | shares compounds with AI-2 QS modul | Vibrio harveyi BB721 luminescence, 9 h | inhibition, % at 7.5 µM | 750 compounds, 95% hits;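 active means inhibition above about 80% in every replicate, not just on average, limit read from the data; inconclusive means at least half of replicates past the limit, but not all; inactive means fewer than half of replicates past the limit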
BB721 growth rt = retest: blocks Vibrio harveyi BB721 growth. shares compounds with AI-2 QS modul. OD600 absorbance, 9 h. growth inhibition, % at 7.5 µM. 750 compounds, 3% hits. AID 2728;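 active means every replicate shows growth inhibition above 50%; inconclusive means at least half but not all replicates above 50% inhibition; inactive means under half of replicates above 50% inhibition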
JMH597 AI-2 mod = Vibrio harveyi AI-2 signaling luminescence modulation – JMH597 strain, confirmation | 750 compounds, 97% hits | shares compounds with AI-2 QS modul | AID 2736 | Vibrio harveyi JMH597 AI-2 quorum sensing luminescence, 9 h; luxN and CqsS knockout, AI-2 only | inhibition, % at 7.5 µM;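 active means every replicate shows more than 75% inhibition of signal versus neutral control wells; inconclusive means half to three quarters of replicates exceed 75% inhibition; inactive means fewer than half of replicates exceed 75% inhibition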
Each line names hits and unclear results; the compound was inactive in the other large screens (follow-up assays come after a bar, where shown). Shown are actives, neighbours in structure and some others; about 4.2% of the full set was active somewhere.

CN(C)S(=O)(=O)c1cccc(NC(=O)Cn2cnc3ccccc3c2=O)c1	AI-2 QS modul -88.0 | JMH597 growth rt inactive | BB721 lum counter 96.1 | BB721 growth rt inactive | JMH597 AI-2 mod 97.2
COc1ccc(NC(=O)CSc2nnc(Cc3ccccc3)c(=O)n2N)c(OC)c1	none (no result: Cl transport mod)
Cn1nc(C(F)(F)F)c2cc(NC(=O)OCc3ccc(F)cc3)sc21	AI-2 QS modul -92.8 (no result: Mot1-301 SUMO) | JMH597 growth rt inactive | BB721 lum counter 98.7 | BB721 growth rt inactive | JMH597 AI-2 mod 98.1
Cc1ccc(NC(=O)CCC(=O)c2cccs2)c(O)c1	AI-2 QS modul -82.3 | JMH597 growth rt inactive | BB721 lum counter 93.1 | BB721 growth rt inactive | JMH597 AI-2 mod 94.7
CSCc1ccc(C(=O)NC2CC(C)(C)Cc3c2cnn3-c2ccc(F)cc2)o1 (stereo not given)	none (no result: Cl transport mod)
CSc1ncccc1C(=O)OCC(=O)Nc1ccc(S(=O)(=O)N2CCCC2)cc1	AI-2 QS modul -92 | JMH597 growth rt inactive | BB721 lum counter 98 | BB721 growth rt inactive | JMH597 AI-2 mod 99
O=C(NCCOc1ccccc1)c1cccc(S(=O)(=O)NCc2ccccc2)c1	AI-2 QS modul -97 (no result: Cl transport mod) | JMH597 growth rt inconclusive | BB721 lum counter 99 | BB721 growth rt inactive | JMH597 AI-2 mod 99
Cc1nn(CC(=O)Nc2ccc(C(=O)N3CCCC3)cc2)c(=O)c2ccccc12	AI-2 QS modul -83 | JMH597 growth rt inactive | BB721 lum counter 94 | BB721 growth rt inactive | JMH597 AI-2 mod 96
Cc1cccc(/C(N)=N/OC(=O)c2cccc3ccccc23)c1	AI-2 QS modul -85 (no result: Cl transport mod) | JMH597 growth rt inactive | BB721 lum counter 97 | BB721 growth rt inconclusive | JMH597 AI-2 mod 98
O=C(CSc1nncs1)Nc1nnc(-c2ccccc2)o1	none (no result: Cl transport mod)
CCOc1ccc(C(CC(=O)O)NC(=O)Cc2ccc(Cl)cc2)cc1 (stereo not given)	none (no result: Cl transport mod)
Cc1nc(SCCOc2ccccc2)[nH]c(=O)c1Cc1ccccc1	none
CN(C)S(=O)(=O)c1ccc(NC(=O)COc2ncnc3c2cnn3-c2ccccc2)cc1	AI-2 QS modul inconclusive | JMH597 growth rt inactive | BB721 lum counter 90.7 | BB721 growth rt inactive | JMH597 AI-2 mod 94.7
COc1ccc(CC(=O)O/N=C(\N)c2ccc(OC)cc2)cc1	AI-2 QS modul -94.0 | JMH597 growth rt inactive | BB721 lum counter 96.6 | BB721 growth rt inactive | JMH597 AI-2 mod 97.9
COc1ccc2ncc(S(=O)(=O)c3ccccc3)c(N3CCN(c4ccccc4)CC3)c2c1	none
O=C(O)c1ccc(C2Nc3ccccc3C(=O)N2Cc2ccccc2)cc1 (stereo not given)	none (no result: Cl transport mod)
CCN(CC)S(=O)(=O)c1ccc(NC(=O)Cn2cnc3ccccc3c2=O)cc1	AI-2 QS modul -94.2 | JMH597 growth rt inactive | BB721 lum counter 98.8 | BB721 growth rt inactive | JMH597 AI-2 mod 99.2
O=C(CN1C(=O)c2ccccc2C1=O)Nc1ccc(S(=O)(=O)N2CCOCC2)cc1	AI-2 QS modul -96.9 | JMH597 growth rt inactive | BB721 lum counter 99.5 | BB721 growth rt inactive | JMH597 AI-2 mod 99.6
Cn1ncc([N+](=O)[O-])c1C(=O)Nc1ccc(-c2nc3ccccc3o2)cc1	none
O=C(c1ccccc1)c1cccc(C(=O)c2ccccc2)c1	none (no result: KCNQ1 block, KCNQ1 act, Cl transport mod, hERG protect, AI-2 QS modul)
COc1ccc(/C=N/OCC(=O)N=Nc2c(O)[nH]c3ccc(Br)cc23)cc1OC	none
CC(C)NC(=S)N/N=C1\CCCCc2ccccc21	none
COc1ccc(OCC(=O)OCC(=O)N2CC(=O)Nc3ccccc32)cc1	AI-2 QS modul inconclusive
